TRPC4 potent: allosterically enhances the mouse TRPC4 cation channel. B-score at 10 µM. HEK293 TRPC4beta/mu-opioid, DAMGO EC20, Fluo-4 Ca2+ flux; hits give high values. hit rate 0.42% among 310,000;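 active = B-score of calcium response area above 5 SD of library B-scores, with initial fluorescence ratio within 5 SD of library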
Target sequence (Q9QUQ5 whole entry, looked up): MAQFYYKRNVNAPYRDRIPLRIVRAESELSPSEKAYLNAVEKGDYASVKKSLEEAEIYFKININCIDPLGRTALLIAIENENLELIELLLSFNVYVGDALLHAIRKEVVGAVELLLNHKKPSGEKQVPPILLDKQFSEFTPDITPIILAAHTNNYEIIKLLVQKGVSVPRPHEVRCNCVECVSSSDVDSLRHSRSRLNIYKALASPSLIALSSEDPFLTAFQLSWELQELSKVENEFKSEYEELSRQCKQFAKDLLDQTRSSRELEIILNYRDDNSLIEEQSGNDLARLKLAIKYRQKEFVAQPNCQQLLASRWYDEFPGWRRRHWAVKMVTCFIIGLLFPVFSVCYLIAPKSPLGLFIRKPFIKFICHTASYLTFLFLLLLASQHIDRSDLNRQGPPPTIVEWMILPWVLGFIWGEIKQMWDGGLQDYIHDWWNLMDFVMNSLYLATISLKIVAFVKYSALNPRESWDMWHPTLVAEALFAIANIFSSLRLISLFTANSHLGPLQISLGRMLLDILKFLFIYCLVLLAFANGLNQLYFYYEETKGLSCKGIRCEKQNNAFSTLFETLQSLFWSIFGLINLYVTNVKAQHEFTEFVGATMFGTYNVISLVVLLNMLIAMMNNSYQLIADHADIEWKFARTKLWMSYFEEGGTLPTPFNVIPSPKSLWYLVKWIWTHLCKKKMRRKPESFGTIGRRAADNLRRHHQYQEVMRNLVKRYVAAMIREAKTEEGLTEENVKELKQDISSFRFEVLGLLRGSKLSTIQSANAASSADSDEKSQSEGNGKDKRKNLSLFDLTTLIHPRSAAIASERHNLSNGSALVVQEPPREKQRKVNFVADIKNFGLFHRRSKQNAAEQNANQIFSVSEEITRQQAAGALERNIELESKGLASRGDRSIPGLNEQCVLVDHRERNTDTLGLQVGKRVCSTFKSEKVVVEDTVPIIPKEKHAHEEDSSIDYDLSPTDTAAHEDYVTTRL
TRPC6 inh: mouse TRPC6 channel inhibition; Q61143; HEK293-TRPC6, membrane potential dye, ACh-evoked depolarization; hits give low values; B-score at 10 µM; hit rate 1.1% among 310,000;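 active = B-score under library mean minus 3 SD, initial fluorescence not abnormally high, positive integrated signal ratio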;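 also: B-score derived from integrated fluorescence ratio over the kinetic read; more negative B-score means stronger inhibition of depolarization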
TRPC4 agonist: activators of mouse TRPC4 channel | AID 2237 | HEK293 TRPC4beta/mu-opioid, Fluo4 calcium fluorescence; hits give high values | Q9QUQ5 | B-score at 10 µM | hit rate 0.49% among 310,000;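 active = B-score above 5 SD of library B-scores, and initial fluorescence ratio not above library mean plus 5 SD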;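 also: positive B-score marks a calcium rise read as TRPC4 activation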
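Assay system – TRPC4beta and mu-opioid receptor HEK293 stable cells · Measured by – Fluo4 fluorescence, kinetic · Schedule – dye loading 45 min room temperature, 110 s kinetic read · Read-out – B-scored integrated calcium fluorescence ratio · Controls – buffer and maximal DAMGO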
TRPC4 block: inhibitors of mouse TRPC4 channel; B-score at 10 µM; Q9QUQ5; hit rate 0.39% among 300,000; HEK293 TRPC4beta/mu-opioid, DAMGO-evoked Fluo4 calcium flux; hits give low values;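 active = B-score over 3 SD under the library average, no early fluorescence shift, positive overall ratio signal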
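Signal: kinetic Fluo4 fluorescence imaging of calcium influx. Material: stable TRPC4beta/mu-opioid receptor HEK293 cells. Probe or stimulus: DAMGO in two steps, submaximal then maximal.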
TRPC6 activator: mouse TRPC6 channel activation; hit rate 0.13% among 310,000; AID 2550; Q61143; B-score at 10 µM; HEK293-TRPC6 membrane potential dye fluorescence; hits give high values;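 active = B-score of the integrated fluorescence ratio above library mean plus 3 SD, and starting fluorescence ratio within library mean plus 5 SD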;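 also: higher score means more depolarization so channel activation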
Hits are given with their value; – = inactive. The list is not random: actives were taken first. Their share in the collection is about 2.3%.

SMILES	TRPC4 potent	TRPC6 inh	TRPC4 agonist	TRPC4 block	TRPC6 activator
CCOC(=O)c1c(NC(=O)C2CCCO2)sc2c1CCC2 (configuration not stated)	15	–	–	–	–
Cc1ccc(C(C)(C)C)cc1S(=O)(=O)Nc1nc2ccccc2nc1Cl	–	–	–	-6	–
O=C1C(Cl)=C(N2CCN(Cc3ccccc3)CC2)C(=O)N1Cc1ccccc1	–	–	–	–	–
C=CS(=O)(=O)c1sc(Cl)c(N2CCOCC2)c1[N+](=O)[O-]	–	–	–	-6	–
CCN(CC)CCN(C(=O)C1=COCCO1)c1nc2ccc(C)cc2s1	–	–	–	–	–
CN1CCN(S(=O)(=O)c2ccc(Br)c3ccccc23)CC1	49	–	–	–	–
CN(C(=O)CSc1nc(-c2ccc(C(C)(C)C)cc2)c(C#N)c(=O)[nH]1)C1CCCCC1	–	–	–	-6	–
CCN1CCN(CCNC(=O)C2CCN(Cc3nc(-c4ccc(Cl)cc4)oc3C)CC2)CC1	–	–	–	–	–
CCOC(=O)c1cc(C#N)c(Oc2ccc(F)cc2)nc1-c1ccccc1	–	–	–	-5	–
O=C(COc1ccc(Br)cc1)c1ccc2c(c1)CCCC2	12	–	–	–	–
Cc1cccc(NC(=O)CS(=O)(=O)Cc2ccccc2)n1	–	–	53	–	–
Cc1ccc(S(=O)(=O)CC(=O)c2ccc3c(c2)OCCO3)cc1	–	–	–	–	–
Cc1cc(NC(=O)CCC(=O)N(Cc2ccco2)C2(C(=O)NC3CCCC3)CCC(C)CC2)no1 (configuration not stated)	–	–	–	–	–
CCOC(=O)C1(Cc2cccc(OC)c2)CCN(Cc2cnc(SC)nc2)CC1	–	–	–	-5	–
O=C(CCSc1nc(-c2ccco2)cc(C(F)(F)F)n1)N1CCN(c2ccccn2)CC1	–	-6.34	–	–	–
Cc1nnc(Sc2cc(NCCCO)c([N+](=O)[O-])c3nonc23)s1	–	–	–	-6	–
Cc1ccc2c(c1)N(C(=O)CCC(=O)NCc1ccccc1)CC(C)O2 (configuration not stated)	–	–	–	–	–
CC(C)c1nnc(NC(=O)CCC2CCCCC2)s1	–	–	–	–	–
CC1CCN(CCNC(=O)C2CCCN(S(=O)(=O)c3cccc4nsnc34)C2)CC1 (configuration not stated)	12	–	–	–	–
Cc1cc(C)n2nc(C(=O)NNC(=O)c3ccccc3)nc2n1	–	–	–	–	–
CCOc1cccc(CN2CCCC(CCC(=O)NCc3ccccc3F)C2)c1O (configuration not stated)	–	–	56	–	–
Cc1ccc(O)c(N/C=C/C(=O)c2ccc(F)cc2)c1	–	–	–	–	–
c1cnc(N2CCN(c3cnccn3)CC2)nc1	28	–	–	–	–
O=C(CSc1ccc(Br)cc1)Nc1ccccc1N1CCOCC1	–	–	–	–	–
CCOC(=O)C1CCN(C(=O)Cn2ncc3c([nH]c4ccccc43)c2=O)CC1	–	–	–	–	–
SMILES	TRPC4 potent	TRPC6 inh	TRPC4 agonist	TRPC4 block	TRPC6 activator
Cc1[nH]c2ccccc2c1C(=O)CSc1ccc(Cl)cc1	–	–	–	–	–
Cc1ccc(C)c(C(=O)COC(=O)Cn2c(C)csc2=O)c1	–	–	–	–	–
CCOC(=O)CC(=O)CSc1ccc2nnc(-c3ccc(F)cc3)n2n1	–	–	–	–	–
CNC(=S)N/N=C/c1cn(Cc2ccc(F)cc2)c2ccccc12	11	–	–	–	–
CCCc1nc2ccccc2n1CCOC	–	–	–	–	–
CC(C)c1nnc(NC(=O)c2cccc(NC(=O)C(F)(F)F)c2)s1	–	–	–	–	–
Cc1c(C(=O)Nc2c3c(nn2C(C)(C)C)CS(=O)(=O)C3)cccc1[N+](=O)[O-]	–	–	–	–	–
Cc1c(Cl)cccc1NC(=O)NN1CCN(C)CC1	–	–	–	–	–
Nc1nc(-c2ccccc2)c(C(=O)Nc2ccccc2)s1	–	–	–	–	–
Cc1c(C(=O)N2CCN(CCc3ccccn3)CC2)oc2ccc(Cl)cc12	–	–	–	–	–
NS(=O)(=O)c1ccc(Nc2nc(-c3ccc(O)cc3O)cs2)cc1	–	–	–	-6	–
CCN(CC)CCSc1nc(O)c(C(C)C)c(=O)[nH]1	12	–	80	–	–
Cn1c(=O)c(=O)n(C)c2cc(S(=O)(=O)N3CCCC3C(=O)Nc3ccccc3F)ccc21 (configuration not stated)	–	–	–	–	–
CCn1cc(C(=O)N[C@@H](CCSC)C(=O)NCCCOC)c(=O)c2cc3c(cc21)OCO3	–	–	–	–	–
Fc1ccc(C(c2nnnn2Cc2cccs2)N2CCN(C3CCCCC3)CC2)cc1 (configuration not stated)	–	–	138	–	–
COc1cc(/C=C2\C(=O)ON=C2c2ccccc2)cc(Cl)c1O	–	–	–	-8	–
CN(C)C1CCN(C(=O)c2cccc(OC3CCN(S(=O)(=O)N(C)C)CC3)c2)C1 (configuration not stated)	–	–	–	–	–
CCOC(=O)CCn1c(=O)c2c(nc(Br)n2Cc2ccccc2)n(C)c1=O	–	–	–	-5	–
COC(=O)c1sccc1NC(=O)c1ccc(OC)cc1	–	–	–	–	–
CCOC(=O)c1c(NC(=O)COC(=O)c2ccccc2NC)sc(C(=O)N(C)C)c1C	–	–	–	–	–
CCc1ccccc1N(C(=O)c1ccco1)C(C(=O)NC1CCCC1)c1cccnc1 (configuration not stated)	–	–	–	–	–
Cc1ccc(C)c2[nH]c(=O)c(C(c3nnnn3Cc3ccco3)N3CCc4ccccc4C3)cc12 (configuration not stated)	11	–	–	–	–
COc1ccc2c(Cl)c(-c3nnc4n3CCCCC4)sc2c1	–	–	167	–	–
Fc1ccc(C(c2nnnn2Cc2cccs2)N2CCN(C3CCCC3)CC2)cc1 (configuration not stated)	–	–	–	–	–
COc1ccc(C2=CSC3=NCCN23)cc1Cl	–	–	–	–	–
Cc1csc2c(N3CCN(C(=O)NC(C)(C)C)CC3)ncnc12	–	–	84	–	–
CCN(CC)CCn1c(NC(=O)c2ccc(C)cc2)nc2ccccc21	–	–	–	–	–
Cc1cc2oc(=O)cc(CN3CCN(Cc4ccccc4)CC3)c2cc1O	–	–	79	–	–
COc1ccc2nc(SCCN(C)C)[nH]c2c1	–	–	113	–	–
